Results on one compound are retold here after ChEMBL document CHEMBL4145474, “Discovery of novel piperonyl derivatives as diapophytoene desaturase inhibitors for the treatment of methicillin-, vancomycin- and linezolid-resistant Staphylococcus aureus infections” (Eur J Med Chem, 2018).

Assay [1] concerns Staphylococcus aureus. Description: Growth inhibition of vancomycin-intermediate methicillin-resistant Staphylococcus aureus Mu50 at 0.2 mM incubated for overnight. The class given is functional, organism-based. In short, it runs like this: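 Overnight cultures washed in PBS and diluted in TSB to OD600 ~1.0. Inoculated to a final OD600 of about 0.05 into TSB containing compound (0.2 or 0.05 mM, from a 20 mM DMSO stock) or DMSO growth control, overlaid with paraffin wax. OD600 read every 30 min during overnight incubation at 37 °C.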

In assay [2] the test system is Staphylococcus aureus. Description: Inhibition of pigmentation in methicillin/linezolid-resistant Staphylococcus aureus NRS271 after 48 hrs by spectrophotometric method. The class given is functional, organism-based. The settings on record: NRS271, 48 h. In short, it runs like this: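 Bacteria grown in 4 mL TSB for 48 h at 37 °C with compound serially diluted from DMSO, in duplicate; DMSO vehicle control and non-pigmented CrtN mutant as reference. Cells from 3 mL of culture washed twice with 0.01 M PBS and pigment extracted into methanol. Absorbance read at 450 nm; IC50 fitted from the concentration series.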

The subject of assay [3] is Staphylococcus aureus. Description: Antibacterial activity against wild type Staphylococcus aureus Newman infected in BALB/c mouse assessed as decrease in bacterial survival in mouse liver at 0.4 mg, ip bid administered 4.5 days before 12 hrs bacterial infection measured after 90 hrs relative to control. The class given is functional.
Assay [4] relates to Staphylococcus aureus. Kind of assay: Antibacterial activity against vancomycin-intermediate methicillin-resistant Staphylococcus aureus Mu50 infected in BALB/c mouse assessed as decrease in bacterial survival in mouse kidney at 0.1 to 0.4 mg, ip bid administered 4.5 days after 6 hrs bacterial infection measured after 90 hrs. The class given is functional, organism-based. In short, it runs like this: (§1)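 6–8-week-old female BALB/c mice (SPF) dosed intraperitoneally twice daily over 4.5 d at 0.1 or 0.4 mg/bid. Pre-treatment started before infection; post-treatment started 6 h after infection. Vancomycin and linezolid controls given as pre-treatment at 0.4 mg/bid. Retro-orbital inoculation: Mu50 1.1 × 10⁹ CFU, NRS271 1.8 × 10⁸ CFU. Kidneys and livers homogenised in PBS/0.01% Triton X-100 and plated on TSA for CFU.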

Assay [5] relates to Staphylococcus aureus. Kind of assay: Antibacterial activity against wild type Staphylococcus aureus Newman infected in BALB/c mouse assessed as decrease in bacterial survival in mouse liver at 0.1 mg, ip bid administered 4.5 days after 6 hrs bacterial infection measured after 90 hrs relative to control. The class given is functional.
Another assay relates to HepG2. Kind of assay: Cytotoxicity against human HepG2 cells assessed as reduction in cell viability after 72 hrs by CCK-8 assay. The settings on record: HepG2, 72 h. The class given is functional. In short, it runs like this: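 HepG2 or HEK-293T cells were seeded at 5000 per well and grown 24 h at 37 °C, 5% CO₂. Cells were then exposed to compound for 72 h; compound came from DMSO, diluted in medium to final DMSO <0.4%, with a DMSO-matched vehicle control. Viability was read by 10% CCK-8 for 1 h, absorbance 450 nm, in triplicate.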

In assay [6] the target is T1, 4,4'-diapophytoene desaturase (4,4'-diaponeurosporene-forming) (Staphylococcus aureus (strain Newman)) (UniProt O07855).
T1 sequence (whole entry): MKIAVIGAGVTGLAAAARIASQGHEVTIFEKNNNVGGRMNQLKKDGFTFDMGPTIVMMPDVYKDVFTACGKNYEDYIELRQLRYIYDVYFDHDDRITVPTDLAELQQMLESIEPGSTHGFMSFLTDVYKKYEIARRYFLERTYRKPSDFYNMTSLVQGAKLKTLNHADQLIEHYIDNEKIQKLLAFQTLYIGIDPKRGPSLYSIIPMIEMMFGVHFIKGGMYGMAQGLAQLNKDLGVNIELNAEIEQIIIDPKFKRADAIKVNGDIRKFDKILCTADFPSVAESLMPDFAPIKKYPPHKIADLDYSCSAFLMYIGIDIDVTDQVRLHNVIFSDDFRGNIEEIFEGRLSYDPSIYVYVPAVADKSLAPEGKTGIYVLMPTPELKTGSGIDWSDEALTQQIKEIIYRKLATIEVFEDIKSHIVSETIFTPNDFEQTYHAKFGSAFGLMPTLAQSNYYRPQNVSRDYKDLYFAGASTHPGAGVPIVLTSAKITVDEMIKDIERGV
Description: Inhibition of CrtN in wild type Staphylococcus aureus Newman assessed as decrease in bacterial survival at 1 uM after 24 hrs by H2O2 killing assay relative to control. The settings on record: Staphylococcus aureus subsp. aureus str. Newman. In short, it runs like this:
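Bacteria were grown 24 h at 37 °C in TSB with compound, DMSO vehicle or NAC, then washed twice in PBS. Each reaction held 4 × 10⁶ CFU with H₂O₂ at 1.5% final, shaken 30 min at 37 °C and 250 rpm, then quenched with 1000 U/mL catalase. Survival was counted as CFU on TSA. Two independent experiments.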

The test system of assay [7] is Staphylococcus aureus. Kind of assay: Antibacterial activity against wild type Staphylococcus aureus Newman infected in BALB/c mouse assessed as decrease in bacterial survival in mouse kidney at 0.1 to 0.4 mg, ip bid administered 4.5 days after 6 hrs bacterial infection measured after 90 hrs. The class given is functional, organism-based. In short, it runs like this: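 Female BALB/c mice, 6-8 weeks old, infected retro-orbitally with 2.2 × 10⁷ CFU S. aureus Newman. Intraperitoneal dosing in 12 intervals: pre-treatment groups received a total of 50 or 200 mg/kg starting before infection; post-treatment groups received a total of 39 or 156 mg/kg starting 6 h after infection. Vehicle was ddH₂O. At 90 h post-infection, liver or kidney was homogenized in PBS/0.01% Triton X-100 and plated on TSA for CFU.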

Assay [8] concerns Staphylococcus aureus. Description: Antibacterial activity against vancomycin-intermediate methicillin-resistant Staphylococcus aureus Mu50 infected in BALB/c mouse assessed as decrease in bacterial survival in mouse kidney at 0.1 to 0.4 mg, ip bid administered 4.5 days before 24 hrs bacterial infection measured after 90 hrs. The class given is functional, organism-based. In short, it runs like this:
as §1

The subject of assay [9] is Staphylococcus aureus. Kind of assay: Antibacterial activity against methicillin/linezolid-resistant Staphylococcus aureus NRS271 infected in BALB/c mouse assessed as decrease in bacterial survival in mouse liver at 0.1 to 0.4 mg, ip bid administered 4.5 days before 24 hrs bacterial infection measured after 90 hrs. The class given is functional, organism-based. In short, it runs like this: as §1

Assay [10] relates to Staphylococcus aureus. Kind of assay: Antibacterial activity against methicillin/linezolid-resistant Staphylococcus aureus NRS271 infected in BALB/c mouse assessed as decrease in bacterial survival in mouse liver at 0.1 to 0.4 mg, ip bid administered 4.5 days after 6 hrs bacterial infection measured after 90 hrs. The class given is functional, organism-based. In short, it runs like this: as §1

Assay [11] has as its system Staphylococcus aureus. Description: Antibacterial activity against methicillin-resistant Staphylococcus aureus USA400 MW2 assessed as decrease in bacterial survival at 1 uM after 24 hrs by H2O2 killing assay. The class given is functional, organism-based.
Assay [12] concerns the target T1, 4,4'-diapophytoene desaturase (4,4'-diaponeurosporene-forming) (Staphylococcus aureus (strain Newman)). Kind of assay: Inhibition of CrtN in methicillin-resistant Staphylococcus aureus USA400 MW2 assessed as bacterial survival at 1 uM after 24 hrs by H2O2 killing assay (reference value: 26.33%).
The test system of assay [13] is Staphylococcus aureus. Kind of assay: Antibacterial activity against vancomycin-intermediate methicillin-resistant Staphylococcus aureus Mu50 infected in BALB/c mouse assessed as decrease in bacterial survival in mouse liver at 0.1 to 0.4 mg, ip bid administered 4.5 days before 24 hrs bacterial infection measured after 90 hrs. The class given is functional, organism-based. In short, it runs like this: as §1

Assay [14] relates to Staphylococcus aureus. Kind of assay: Antibacterial activity against vancomycin-intermediate methicillin-resistant Staphylococcus aureus Mu50 assessed as decrease in bacterial survival at 1 uM after 24 hrs by H2O2 killing assay. The class given is functional, organism-based.

Calls of active or inactive are those of the source. The calls are words filed in the database; no cut-off is given here.

By IC50 is commonly meant the concentration that gives 50% inhibition. What is called CC50 is the concentration that lowers cell viability or growth by half. Take `CN(C/C=C/C=C/c1ccc(C(F)(F)F)cc1F)Cc1ccc2c(c1)OCO2.Cl`: the “growth inhibition (GI)” value in the assay on Staphylococcus aureus [1] is “inactive”. In the assay with Staphylococcus aureus [2], this compound returned an IC50 of 4.1 nM. The Activity with Staphylococcus aureus [3] is recorded as 98.74%; in the assay with Staphylococcus aureus [5] it was 97.06%. For the same compound, the result in the assay on Staphylococcus aureus [4], in the assay with Staphylococcus aureus [7], in the assay with Staphylococcus aureus [8] and with Staphylococcus aureus [13] was Active. In the assay on HepG2, the CC50 amounted to 90.3 µM. Moreover, the fold change (FC) in [6] stood at 11.7. Further, the outcome with Staphylococcus aureus [9], in the assay on Staphylococcus aureus [10], in the assay on Staphylococcus aureus [11] and in the assay on Staphylococcus aureus [14] was inactive. For the same compound, in assay [12], the Survival is 2.33%.
